Screening data from PubChem.
IMP-1 inh: IMP-1 metallo-beta-lactamase inhibitors, primary screen, biochemical, epi-absorbance readout, Pseudomonas aeruginosa enzyme. purified IMP-1, nitrocefin hydrolysis, epi-absorbance fluorescence. inhibition, % at 5.6 µM. metallo-beta-lactamase IMP-1 (Pseudomonas aeruginosa). actives 0.45% (n = 290,000);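 active means inhibition above the mean plus 3 SD of all compounds in the same screening run, cut at about 4.5% in these data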;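 further: 0% = IMP-1 with DMSO and 100% = DMSO wells lacking enzyme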
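Material – recombinant IMP-1 enzyme, purified · Amount – IMP-1 0.2 nM before substrate addition · Medium – HEPES buffer pH 7.1 with ZnSO4 and Brij 35 · Timing – 25 °C, 15 min preincubation, 25 min reaction · Measured by – plate fluorescence quenching by hydrolysis product, ex 480/em 530 nm · Read-out – percent enzyme inhibition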
UBC9 SUMO inh: inhibitors of in vitro SUMOylation cascade, primary screen, biochemical, HTRF, uHTS; HTRF SUMOylation assay, SAE1/SAE2 + UBC9; inhibition, % at 35 µM; actives 0.36% (n = 290,000); in the data active means inhibition above about 50%, passing the limit was not always enough
Target sequence (P63279 whole entry, looked up): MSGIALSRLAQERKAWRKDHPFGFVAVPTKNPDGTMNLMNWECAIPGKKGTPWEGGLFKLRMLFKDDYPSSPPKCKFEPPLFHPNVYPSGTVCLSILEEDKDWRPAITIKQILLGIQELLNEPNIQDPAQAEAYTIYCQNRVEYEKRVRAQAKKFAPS
Mot1-301 SUMO: yeast Mot1-301 growth rescue at high temperature, primary screen, SUMOylation pathway inhibitor project, S. cerevisiae, ATP luminescence, 38.5C | actives 1% (n = 320,000) | S. cerevisiae Mot1-301 growth rescue; percent above DMSO median, 100 means doubled | AID 2716, 2010 | growth rescue, % at 18.8 µM;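 active means every valid replicate shows activation above 250% relative to neutral control wells; inactive means the rest, any valid replicate at or below 250%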;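 further: OY570 slx delta 5 strain wells were the positive control but not used for scaling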
FID counter: compounds displacing fluorescent DNA intercalator, primary screen, artefact control for HCV NS3 helicase inhibitor project, biochemical, FID fluorescence; DNA fluorescent intercalator displacement; inhibition, % at 7.9 µM; actives 0.17% (n = 290,000); AID 1845, 2009; in the data active means inhibition above about 37%;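 further: 0% = vehicle and 100% = reference compound; higher means more ethidium bromide displaced from hairpin DNA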
NALP1 inh: NALP1 inflammasome inhibitors in reconstituted yeast, colorimetric, S. cerevisiae, triplicate retest; S. cerevisiae NALP1/ASC/caspase-1 growth, X-gal OD620, 72 h; inhibition, % at 10 µM; actives 0.61% (n = 280,000); AID 2071, 2009; in the data active means inhibition mostly above about 24%, no sharp cut-off; inactive means mostly below about 32%
VIM-2 inhibitor: VIM-2 metallo-beta-lactamase inhibitors, primary screen, biochemical, epi-absorbance readout, Pseudomonas aeruginosa enzyme | purified VIM-2, nitrocefin hydrolysis, epi-absorbance fluorescence | inhibition, % at 5.6 µM | actives 0.89% (n = 290,000) | AID 1527, 2009;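 active means inhibition above the mean of all tested compounds plus 3 SD, cutoff set per screening run, cut at about 7.5% in these data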;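 further: red hydrolysis product quenches plate fluorescence so inhibitors raise well fluorescence; 0% = enzyme with DMSO and 100% = DMSO without enzyme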
Starred values were filed as active, the others as inactive; x = no result given. Sampled rows, rich in hits. Any-hit rate of the full collection: about 2.9%.

SMILES	IMP-1 inh	UBC9 SUMO inh	Mot1-301 SUMO	FID counter	NALP1 inh	VIM-2 inhibitor
CCCc1nnc(N2C(=O)c3cccc4cccc(c34)C2=O)s1	2	13	-5	-7	23	8.7*
COc1cccc(C2/C(=C(\O)c3ccc4c(c3)OCCO4)C(=O)C(=O)N2CCN(C)C)c1 (stereo not drawn)	-3	12	352*	-4	6	-5
COc1cccc(NC(=O)COC(=O)c2sccc2C)c1	x	x	24	x	x	x
CN(CC(=O)Nc1ccc(Cl)cc1)c1ccc(S(=O)(=O)N2CCCCC2)cc1[N+](=O)[O-]	-1	-6	-2	2	28	-3
Cc1ccc(C)c(NC(=O)C2CCN(C(=O)c3cccs3)CC2)c1	-2	1	-3	-17	10	-2
COc1ccc2cc3c(nc2c1)OCC3	-2	16	-8	-5	9	0
CCOc1ccc(N2C(=O)c3cccnc3C2=O)cc1	-3	5	2	6	14	-1
COC(=O)c1ccc(C(=O)OC)c(NC(=O)COC(=O)CC2CC3CCC2C3)c1 (stereo not drawn)	0	5	-1	-4	5	-3
Cc1ccc(N2C(=O)CC(Sc3ccccc3C(=O)O)C2=O)cc1 (stereo not drawn)	-2	17	81	3	63*	-1
Cc1c(OC(C)C(=O)NCCN2CCOCC2)ccc2c3c(c(=O)oc12)CCCC3 (stereo not drawn)	-1	22	8	-4	-6	9.6*
O=C(O)C(CCCCN1C(=O)c2ccccc2C1=O)N1C(=O)c2ccccc2C1=O (stereo not drawn)	18*	-5	142	-28	-1	5
Cc1[nH]c2ccccc2c1NC(=O)CN1CCN(C(=O)c2ccco2)CC1	-4	15	-10	-12	42*	-3
C=CCn1c(-c2cccn(Cc3cccc(Cl)c3)c2=O)n[nH]c1=S	0	37	344	-17	6	3
COc1ccc(N2CC(C(=O)N3CCN(C(=O)c4ccco4)CC3)CC2=O)cc1 (stereo not drawn)	-2	-2	0	-8	3	-2
Cc1nc(SCc2nc3ccccc3[nH]2)c2oc3ccccc3c2n1	-1	-24	-13	-7	15	13*
COc1ccc(CCNC(=O)CSc2nnc(Cc3cccn3C)n2C)cc1OC	-2	-8	281	-20	9	-4
O=C(Nc1cccc(Cl)c1)c1cccc(N2C(=O)C3CC=CCC3C2=O)c1 (stereo not drawn)	18*	-7	-6	-11	9	1
Cc1c(CN2CCC(CO)(CCOc3ccccc3)CC2)c(=O)n(-c2ccccc2)n1C	-3	12	-20	-2	26*	-3
Cc1ccc(OCC(O)CNC2CCCC2)c(C)c1 (stereo not drawn)	-2	2	6	6	4	-1
Cc1nc2ccccc2nc1N/N=C/c1ccc(O)cc1	-1	8	-20	-6	-2	7.8*
Cc1nc2ccccn2c1C(=O)NN=C1C2CC3CC(C2)CC1C3	-5	-4	2	-5	23	-2
Cc1cc([N+](=O)[O-])c2c(c1C)C1C=CCC1C(c1ccccn1)N2 (stereo not drawn)	5.9*	5	-4	-5	-28	1
Cc1cc(NC(=O)C(C)Oc2ccc(C(C)(C)C)cc2)no1 (stereo not drawn)	-2	0	29	-33	12	-2
Cc1cccc(NS(=O)(=O)c2ccc(C3CCCCC3)cc2)c1	-3	4	792*	-13	6	-4
O=C(NNC(=O)c1ccc(-n2cncn2)c([N+](=O)[O-])c1)c1cccc(Cl)c1	x	x	-2	x	x	x
SMILES	IMP-1 inh	UBC9 SUMO inh	Mot1-301 SUMO	FID counter	NALP1 inh	VIM-2 inhibitor
Cc1cc(N2CCC(C)CC2)nc(NCc2ccccc2)n1	-2	1	-2	10	69*	-3
Nc1cccc2cc(-c3ccccc3)oc12	x	x	38	x	x	x
CN(C)CCN(Cc1ccccc1)S(=O)(=O)c1ccc(-c2ccc(=O)[nH]n2)s1	0	-7	31	6	35	1
COc1ccc(C2CC(c3ccc(Cl)cc3)n3nc(N)nc3N2)cc1 (stereo not drawn)	5.0*	-5	-4	-24	1	-1
CN(C)/C=N/c1ncc(C(=O)OC(C)(C)C)s1	0	-5	5	-4	9	2
O=C1NN(c2ccccc2)C(=O)/C1=C\c1ccccc1OCC(=O)N1CCOCC1	4.5*	25	4	-23	22	-1
Cc1ccccc1NC(=O)COc1ccc(S(=O)(=O)N2CCCC2)cc1C	-1	2	124	-10	-1	-4
NC(=O)COC(=O)c1cccc2c1-c1ccccc1C2=O	-4	10	-11	4	15	7.9*
Cc1ccccc1NC(=O)c1c(C)[nH]c(=S)c(C#N)c1-c1ccco1	17*	25	0	22	24	-1
COc1ccc(-c2ccnc3nc(/N=C/N(C)C)nn23)cc1	-1	57*	-6	-8	18	-2
O=C(CCCn1cc([N+](=O)[O-])cn1)Nc1cccnc1	-2	-9	0	-2	x	0
CSCCC(NC(=O)c1ccccc1Cl)C(=O)N1CC(C)OC(C)C1 (stereo not drawn)	x	x	0	x	x	x
Cc1cc(C(=O)N/N=C\c2cc(C(C)(C)C)ccc2O)n[nH]1	-3	16	-15	-26	-1	-6
Cc1cccn2c(=O)c3cc(C(=O)NCC4CCCO4)c(=N)n(CC4CCCO4)c3nc12 (stereo not drawn)	-2	31	-4	-5	17	1
O=C(COc1ccc(-n2cnnn2)cc1)Nc1ccc(F)cc1	x	x	-16	x	x	x
C#CC(=O)N(c1cccc(OC)c1)C(C(=O)NC1CCCC1)c1cccs1 (stereo not drawn)	-1	16	331*	-14	-1	1
COc1cccc(C=O)c1OCCCOc1cccc2cccnc12	1	22	142	-17	29*	1
Cc1ccc2[nH]c(=O)c(CN(Cc3ccccc3)C(=S)NCCCN(C)C)cc2c1	0	15	62	15	10	0
Cc1ccnc(NC(=O)c2cc(S(=O)(=O)N3CCCCC3)ccc2Cl)c1	-3	9	6	-4	40*	-2
O=C(NNc1ncnc2c1cnn2-c1cccc(Cl)c1)c1ccco1	0	-45	7	-6	-8	-4
